According to paper PMC5458759 (Genes & Development, 2017):

What was measured:
ER^LRR [1] = test: Pull-down assay with 6xHis-tagged ER^LRR; assay type: binding, Arabidopsis; settings: Ni resin, SDS-PAGE, Coomassie blue; without TMM^LRR
Outline: (§1)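 Purified C-terminal 6xHis-tagged receptor LRR, from High Five cells, was mixed with excess EPF-family peptide and Ni resin for 30 min on ice. The resin was washed four times in 25 mM Tris pH 8.0, 250 mM NaCl, 15 mM imidazole, then heated 5 min at 100°C in SDS loading buffer. Bound protein was detected by SDS-PAGE with Coomassie staining.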

ERL2^LRR [2] = test: Pull-down assay with 6xHis-tagged ERL2^LRR; assay type: binding, Arabidopsis; settings: Ni resin, SDS-PAGE, Coomassie blue; without TMM^LRR
Outline: as §1

ERL1^LRR [3] = test: Gel filtration assay with ERL1^LRR; assay type: binding, Arabidopsis; settings: 10 mM Bis-Tris pH 6.0, 100 mM NaCl; incubated 30 min at 4°C
Outline: (§2)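 LRR ectodomains were expressed in High Five insect cells by baculovirus at 22°C; for complexes, the ERf and TMM viruses were added together. Protein was purified from the supernatant by Ni-NTA and then size exclusion. Receptor and EPF-family peptide were mixed, held 30 min at 4°C, then run on Superdex 200 in 10 mM Bis-Tris pH 6.0, 100 mM NaCl. Fractions were analysed by SDS-PAGE with Coomassie staining.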

ERL1^LRR [4] = test: Pull-down assay with 6xHis-tagged ERL1^LRR; assay type: binding, Arabidopsis; settings: Ni resin, SDS-PAGE, Coomassie blue; without TMM^LRR
Outline: as §1

ER^LRR [5] = test: Gel filtration assay with ER^LRR; assay type: binding, Arabidopsis; settings: 10 mM Bis-Tris pH 6.0, 100 mM NaCl; incubated 30 min at 4°C
Outline: as §2

ERL2^LRR [6] = test: Gel filtration assay with ERL2^LRR; assay type: binding, Arabidopsis; settings: 10 mM Bis-Tris pH 6.0, 100 mM NaCl; incubated 30 min at 4°C
Outline: as §2

ERL1^LRR [7] = test: Biochemical assay of EPFL8 interaction; assay type: binding, Arabidopsis; settings: Supplemental Fig. S11
ERL1^LRR–TMM^LRR complex [8] = test: Ligand competition assay, ERL1^LRR–TMM^LRR; assay type: binding, Arabidopsis; settings: 10 µM EPF2-6xHis or EPF1-6xHis, increasing concentrations of EPFL9, 1 h at 4°C
Outline: (§3)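 The ERf–TMM LRR complex was coexpressed in High Five cells and purified by Ni-NTA and gel filtration. It was incubated with 10 µM His-tagged EPF peptide, with or without varying concentrations of competing peptide, for 1 h at 4°C with gentle agitation. The mixture was then passed over Ni beads and washed four times. Eluate was boiled 5 min at 100°C in SDS loading buffer and read by SDS-PAGE with Coomassie staining.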

ERL1^LRR–TMM^LRR complex [9] = test: Gel filtration assay with ERL1^LRR–TMM^LRR complex; assay type: binding, Arabidopsis; settings: 10 mM Bis-Tris pH 6.0, 100 mM NaCl; incubated 30 min at 4°C
Outline: as §2

ER^LRR–TMM^LRR complex [10] = test: Ligand competition assay, ER^LRR–TMM^LRR; assay type: binding, Arabidopsis; settings: 10 µM EPF2-6xHis or EPF1-6xHis, increasing concentrations of EPFL9, 1 h at 4°C
Outline: as §3

ER^LRR–TMM^LRR complex [11] = target: T1, ER^LRR–TMM^LRR complex (Arabidopsis thaliana, UniProt Q42371;Q9SSD1); test: pull-down
T1 sequence 1: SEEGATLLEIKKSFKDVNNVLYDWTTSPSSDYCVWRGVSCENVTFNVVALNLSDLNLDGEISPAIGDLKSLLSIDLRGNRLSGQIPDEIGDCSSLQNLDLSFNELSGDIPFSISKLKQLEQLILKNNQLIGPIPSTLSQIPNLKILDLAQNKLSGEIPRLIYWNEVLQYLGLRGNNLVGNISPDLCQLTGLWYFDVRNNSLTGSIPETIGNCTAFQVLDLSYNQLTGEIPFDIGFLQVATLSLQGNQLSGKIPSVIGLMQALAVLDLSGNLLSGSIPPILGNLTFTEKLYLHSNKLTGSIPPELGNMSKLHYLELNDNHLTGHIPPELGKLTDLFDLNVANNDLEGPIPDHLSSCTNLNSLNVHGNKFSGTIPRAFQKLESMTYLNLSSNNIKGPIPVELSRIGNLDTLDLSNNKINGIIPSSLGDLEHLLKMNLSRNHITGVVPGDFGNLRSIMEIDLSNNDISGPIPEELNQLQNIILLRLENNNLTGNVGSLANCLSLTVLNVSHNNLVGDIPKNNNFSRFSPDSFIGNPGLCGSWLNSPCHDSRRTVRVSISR
T1 sequence 2: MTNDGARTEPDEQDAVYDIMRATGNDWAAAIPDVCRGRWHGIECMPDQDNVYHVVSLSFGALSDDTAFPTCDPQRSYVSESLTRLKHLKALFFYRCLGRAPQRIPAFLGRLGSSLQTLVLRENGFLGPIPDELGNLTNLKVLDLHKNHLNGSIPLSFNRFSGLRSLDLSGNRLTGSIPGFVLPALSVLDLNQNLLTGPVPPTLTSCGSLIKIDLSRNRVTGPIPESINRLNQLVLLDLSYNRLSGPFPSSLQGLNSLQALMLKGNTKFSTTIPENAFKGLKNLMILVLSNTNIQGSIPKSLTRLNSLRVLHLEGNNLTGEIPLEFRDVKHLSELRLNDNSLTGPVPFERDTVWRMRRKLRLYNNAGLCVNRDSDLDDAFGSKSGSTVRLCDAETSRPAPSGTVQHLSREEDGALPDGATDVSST

ERL1^LRR–TMM^LRR complex [12] = target: T2, ERL1^LRR–TMM^LRR complex (Arabidopsis thaliana, UniProt C0LGW6;Q9SSD1); test: ITC
T2 sequence 1: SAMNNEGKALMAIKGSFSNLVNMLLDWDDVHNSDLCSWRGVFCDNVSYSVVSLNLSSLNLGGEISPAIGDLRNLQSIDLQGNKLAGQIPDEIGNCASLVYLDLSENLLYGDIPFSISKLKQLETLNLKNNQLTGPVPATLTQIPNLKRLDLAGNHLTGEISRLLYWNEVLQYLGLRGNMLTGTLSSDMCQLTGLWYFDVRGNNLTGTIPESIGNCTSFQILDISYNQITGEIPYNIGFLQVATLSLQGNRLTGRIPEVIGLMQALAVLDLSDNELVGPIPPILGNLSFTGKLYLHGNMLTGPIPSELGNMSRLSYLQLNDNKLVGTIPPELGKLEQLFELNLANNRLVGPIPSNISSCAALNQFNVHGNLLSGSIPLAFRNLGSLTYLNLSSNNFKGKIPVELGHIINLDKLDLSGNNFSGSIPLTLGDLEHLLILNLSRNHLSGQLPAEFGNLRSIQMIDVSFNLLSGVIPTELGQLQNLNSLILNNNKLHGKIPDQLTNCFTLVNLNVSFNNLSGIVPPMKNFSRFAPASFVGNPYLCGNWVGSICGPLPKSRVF
T2 sequence 2: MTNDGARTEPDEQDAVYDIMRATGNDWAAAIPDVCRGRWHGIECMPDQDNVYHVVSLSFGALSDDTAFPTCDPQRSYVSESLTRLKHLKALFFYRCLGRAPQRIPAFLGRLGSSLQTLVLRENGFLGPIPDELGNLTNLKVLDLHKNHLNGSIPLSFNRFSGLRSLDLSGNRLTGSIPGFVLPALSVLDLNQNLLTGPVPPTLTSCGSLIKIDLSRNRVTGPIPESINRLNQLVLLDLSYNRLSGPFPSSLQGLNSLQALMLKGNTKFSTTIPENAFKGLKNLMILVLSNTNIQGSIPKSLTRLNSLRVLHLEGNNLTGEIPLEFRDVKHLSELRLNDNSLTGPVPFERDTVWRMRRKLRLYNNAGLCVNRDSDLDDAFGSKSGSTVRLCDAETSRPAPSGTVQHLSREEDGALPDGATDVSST

[13] = target: T3, ERL1^LRR, extracellular LRR domain of ER-LIKE1 (ERL1) (Arabidopsis thaliana, UniProt C0LGW6 24-580); test: ITC
T3 sequence: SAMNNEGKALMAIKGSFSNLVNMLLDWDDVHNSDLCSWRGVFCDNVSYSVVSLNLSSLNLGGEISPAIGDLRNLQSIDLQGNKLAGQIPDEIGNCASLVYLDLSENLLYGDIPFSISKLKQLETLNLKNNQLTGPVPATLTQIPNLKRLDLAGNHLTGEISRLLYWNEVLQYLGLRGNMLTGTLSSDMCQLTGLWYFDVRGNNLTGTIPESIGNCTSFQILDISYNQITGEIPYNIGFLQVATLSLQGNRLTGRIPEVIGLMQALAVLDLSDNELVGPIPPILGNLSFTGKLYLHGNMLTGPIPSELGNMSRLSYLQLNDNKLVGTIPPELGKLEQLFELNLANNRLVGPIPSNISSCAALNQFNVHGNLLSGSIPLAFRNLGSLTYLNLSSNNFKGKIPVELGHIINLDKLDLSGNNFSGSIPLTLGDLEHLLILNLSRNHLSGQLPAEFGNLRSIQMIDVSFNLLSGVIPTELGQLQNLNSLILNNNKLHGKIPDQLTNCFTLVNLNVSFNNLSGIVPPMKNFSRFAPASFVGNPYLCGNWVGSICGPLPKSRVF

[14] = target: T4, ER^LRR, extracellular LRR domain of ERECTA (ER) (Arabidopsis thaliana, UniProt Q42371 24-580); test: pull-down
T4 sequence: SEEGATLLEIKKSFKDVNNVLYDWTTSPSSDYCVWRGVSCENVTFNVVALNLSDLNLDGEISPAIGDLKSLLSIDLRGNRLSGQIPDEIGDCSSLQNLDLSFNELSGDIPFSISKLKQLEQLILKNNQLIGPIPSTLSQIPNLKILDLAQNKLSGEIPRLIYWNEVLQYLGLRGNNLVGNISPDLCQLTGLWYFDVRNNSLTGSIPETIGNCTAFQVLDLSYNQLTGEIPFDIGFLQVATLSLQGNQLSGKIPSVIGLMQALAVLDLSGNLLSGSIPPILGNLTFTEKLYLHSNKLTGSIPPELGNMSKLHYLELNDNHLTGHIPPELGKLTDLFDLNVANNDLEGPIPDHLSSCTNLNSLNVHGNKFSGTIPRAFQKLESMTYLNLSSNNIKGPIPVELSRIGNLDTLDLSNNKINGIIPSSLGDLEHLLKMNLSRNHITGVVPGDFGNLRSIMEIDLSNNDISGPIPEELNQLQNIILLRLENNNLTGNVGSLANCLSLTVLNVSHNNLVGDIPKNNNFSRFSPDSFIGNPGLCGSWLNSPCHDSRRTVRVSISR

[15] = target: T5, ERL2^LRR, extracellular LRR domain of ERL2 (Arabidopsis thaliana, UniProt Q6XAT2 28-580); test: pull-down
T5 sequence: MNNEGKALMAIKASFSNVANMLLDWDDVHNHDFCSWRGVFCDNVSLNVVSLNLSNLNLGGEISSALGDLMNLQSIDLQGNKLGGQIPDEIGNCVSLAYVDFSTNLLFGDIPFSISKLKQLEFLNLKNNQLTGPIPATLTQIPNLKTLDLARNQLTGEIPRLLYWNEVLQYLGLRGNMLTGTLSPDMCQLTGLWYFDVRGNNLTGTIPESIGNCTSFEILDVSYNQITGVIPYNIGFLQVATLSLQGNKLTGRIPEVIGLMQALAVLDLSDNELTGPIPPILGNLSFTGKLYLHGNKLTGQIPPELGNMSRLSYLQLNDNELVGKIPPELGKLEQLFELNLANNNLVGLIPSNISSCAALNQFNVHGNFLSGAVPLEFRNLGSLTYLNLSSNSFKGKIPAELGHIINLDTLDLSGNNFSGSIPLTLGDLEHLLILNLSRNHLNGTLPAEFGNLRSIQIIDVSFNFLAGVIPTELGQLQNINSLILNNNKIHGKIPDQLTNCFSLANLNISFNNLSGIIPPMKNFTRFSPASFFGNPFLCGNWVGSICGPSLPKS

[16] = target: T3, ERL1^LRR, extracellular LRR domain of …; test: pull-down

“EPFL4: EPF family growth regulatory peptide, residues 59–109 (PGSSPPTCRSKCGKCQPCKPVHVPIQPGLSMPLEYYPEAWRCKCGNKLFMP)” was tested, and the “interaction with ER^LRR in pull-down” value (ER^LRR [1]) was “interacted strongly”, the “interaction with ERL2^LRR in pull-down” value (ERL2^LRR [2]) was “interacted strongly” and the “interaction with ERL1^LRR alone in gel filtration” value (ERL1^LRR [3]) was “interacted strongly”. The “interaction with ERL1^LRR in pull-down” value (ERL1^LRR [4]) was “interacted strongly”, the “interaction with ER^LRR alone in gel filtration” value (ER^LRR [5]) was “interacted strongly” and the “interaction with ERL2^LRR alone in gel filtration” value (ERL2^LRR [6]) was “interacted strongly”.

In the case of “EPFL8: EPF family peptide, residues 46–99 (MGSEPPVCATKCRNCKPCLPYLFDIRGAHDDDDDSEPYYPVKWICRCRDRVFEP)”, the “interaction with ERL1^LRR in the absence of TMM^LRR” value (ERL1^LRR [7]) is reported as “interacted”.

With “EPFL9: EPF family peptide, residues 58–102, promotes stomatal development (IGSTAPTCTYNECRGCRYKCRAEQVPVEGNDPINSAYHYRCVCHR)” the “interaction with ERL1^LRR alone in gel filtration” value (ERL1^LRR [3]) was “weak interaction”, the “competition: amount of ERL1^LRR–TMM^LRR pulled down by EPF2 or EPF1” value (ERL1^LRR–TMM^LRR complex [8]) was “gradually decreased the amount” and the “interaction with ERL1^LRR–TMM^LRR in gel filtration (comigration)” value (ERL1^LRR–TMM^LRR complex [9]) was “much more EPFL9 was shifted to a higher-molecular-weight species and comigrated with the complex”. The “competition: amount of ER^LRR–TMM^LRR pulled down by EPF2 or EPF1” value (ER^LRR–TMM^LRR complex [10]) was “gradually decreased the amount”.

In the case of IGSTAPTCTYNECRGCRYKCRAEQVPVEGNDPINSAYHYRCVCHR [EPFL9 (STOMAGEN) peptide, residues 58–102], the binding result (ER^LRR–TMM^LRR complex [11]) is reported as “binds”, the Kd (ERL1^LRR–TMM^LRR complex [12]) is reported as 4 µM and the “fold lower affinity than for ERL1^LRR–TMM^LRR” value [13] is reported as roughly 10 fold.

B1: EPFL6 (CHALLAH, CHAL) peptide, residues 106–156 (peptide)
chain: LGSSPPRCSSKCGRCTPCKPVHVPVPPGTPVTAEYYPEAWRCKCGNKLYMP
B1: binds [14]; binds [15]; binds [16]. B1: binds (ERL1^LRR–TMM^LRR complex [12]).
